Measured values published in ChEMBL document CHEMBL1156009, “Eleven amino acid glucagon-like peptide-1 receptor agonists with antidiabetic activity” (J Med Chem, 2009).
Activity calls are given as the source filed them. The rule behind the calls is not given here. Square brackets hold non-standard residues; d marks the D form. Peptide text beside a SMILES is read from it. Bip(2'-Et-4'-OMe) = CCc1cc(OC)ccc1-c1ccc(C[C@H](N)C(=O)O)cc1; Bip(2'-Me) = Cc1ccccc1-c1ccc(C[C@H](N)C(=O)O)cc1; αMeF = C[C@](N)(Cc1ccccc1)C(=O)O; Aib = CC(C)(N)C(=O)O

target: T1, Glucagon-like peptide 1 receptor (Homo sapiens, UniProt P43220); assay: Displacement of [125I]GLP1 from human GLP1R expressed in CHO cells; format: cell-based
T1 sequence (P43220 whole entry): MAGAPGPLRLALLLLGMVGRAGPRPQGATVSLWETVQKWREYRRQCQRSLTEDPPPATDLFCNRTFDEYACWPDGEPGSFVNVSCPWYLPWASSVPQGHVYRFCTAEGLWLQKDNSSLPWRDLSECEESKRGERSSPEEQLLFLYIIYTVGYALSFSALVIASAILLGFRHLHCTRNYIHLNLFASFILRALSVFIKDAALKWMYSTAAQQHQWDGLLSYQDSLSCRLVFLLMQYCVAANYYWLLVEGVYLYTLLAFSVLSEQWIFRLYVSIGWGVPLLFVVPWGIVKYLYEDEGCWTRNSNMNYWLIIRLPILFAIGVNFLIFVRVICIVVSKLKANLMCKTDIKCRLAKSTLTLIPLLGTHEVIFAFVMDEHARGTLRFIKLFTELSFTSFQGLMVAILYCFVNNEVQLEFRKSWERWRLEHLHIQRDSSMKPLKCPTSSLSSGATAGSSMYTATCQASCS

SMILES | Activity
C[C@H](NC(=O)[C@@H](N)Cc1cnc[nH]1)C(=O)N[C@@H](CCC(=O)O)C(=O)NCC(=O)N[C@H](C(=O)N[C@@H](Cc1ccccc1)C(=O)N[C@H](C(=O)N[C@@H](CO)C(=O)N[C@@H](CC(=O)O)C(=O)N[C@@H](Cc1ccc(-c2ccccc2)cc1)C(=O)N[C@@H](Cc1ccc(-c2ccccc2)cc1)C(N)=O)[C@@H](C)O)[C@@H](C)O | Active

target: T1, Glucagon-like peptide 1 receptor; assay: Agonist activity at human GLP1R expressed in CHO cells assessed as stimulation of intracellular [3H]cAMP accumulation after 30 mins by scintillation proximity assay; format: functional, cell-based
Outline: (§1)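 CHO cells stably expressing human or mouse GLP-1R, grown in F-12 with 10% FBS plus Geneticin (0.4 mg/mL human, 1 mg/mL mouse), plated 2×10^4/well overnight. Half-log dilutions made in DMSO, then in DPBS with 0.1 mM IBMX and 0.05% BSA (final 1% DMSO). Cells exposed 30 min. cAMP read by SPA and converted to pmol via standard curve. Duplicates, at least three separate runs.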

SMILES | EC50
Cc1ccccc1-c1ccc(C[C@H](NC(=O)[C@H](Cc2ccc(-c3ccccc3)cc2)NC(=O)[C@H](CC(=O)O)NC(=O)[C@H](CO)NC(=O)[C@@H](NC(=O)[C@H](Cc2ccccc2)NC(=O)[C@@H](NC(=O)CNC(=O)[C@H](CCC(=O)O)NC(=O)[C@H](C)NC(=O)[C@@H](N)Cc2cnc[nH]2)[C@@H](C)O)[C@@H](C)O)C(N)=O)cc1 | 480 nM
CCc1cc(OC)ccc1-c1ccc(C[C@H](NC(=O)[C@H](CC(=O)O)NC(=O)[C@H](CO)NC(=O)[C@@H](NC(=O)[C@H](Cc2ccccc2)NC(=O)[C@@H](NC(=O)CNC(=O)[C@H](CCC(=O)O)NC(=O)[C@H](C)NC(=O)[C@@H](N)Cc2cnc[nH]2)[C@@H](C)O)[C@@H](C)O)C(=O)N[C@@H](Cc2ccc(-c3ccccc3C)cc2)C(N)=O)cc1 | 7 nM
C[C@H](NC(=O)[C@@H](N)Cc1cnc[nH]1)C(=O)N[C@@H](CCC(=O)O)C(=O)NCC(=O)N[C@H](C(=O)N[C@@H](Cc1ccccc1)C(=O)N[C@H](C(=O)N[C@@H](CO)C(=O)N[C@@H](CC(=O)O)C(=O)N[C@@H](Cc1ccc(-c2ccccc2)cc1)C(=O)N[C@@H](Cc1ccc(-c2ccccc2)cc1)C(=O)O)[C@@H](C)O)[C@@H](C)O | > 10000 nM
C[C@H](NC(=O)[C@@H](N)Cc1cnc[nH]1)C(=O)N[C@@H](CCC(=O)O)C(=O)NCC(=O)N[C@H](C(=O)N[C@@H](Cc1ccccc1)C(=O)N[C@H](C(=O)N[C@@H](CO)C(=O)N[C@@H](CC(=O)O)C(=O)N[C@@H](Cc1ccc(-c2ccccc2)cc1)C(=O)N[C@@H](Cc1ccc(-c2ccccc2)cc1)C(=O)N[C@@H](Cc1ccc(-c2ccccc2)cc1)C(N)=O)[C@@H](C)O)[C@@H](C)O | 787 nM
CCCc1ccccc1-c1ccc(C[C@H](NC(=O)[C@H](CC(=O)O)NC(=O)[C@H](CO)NC(=O)[C@@H](NC(=O)[C@H](Cc2ccccc2)NC(=O)[C@@H](NC(=O)CNC(=O)[C@H](CCC(=O)O)NC(=O)[C@H](C)NC(=O)[C@@H](N)Cc2cnc[nH]2)[C@@H](C)O)[C@@H](C)O)C(=O)N[C@@H](Cc2ccc(-c3ccccc3C)cc2)C(N)=O)cc1 | 93 nM
Cc1cccc(-c2ccc(C[C@H](NC(=O)[C@H](Cc3ccc(-c4ccccc4)cc3)NC(=O)[C@H](CC(=O)O)NC(=O)[C@H](CO)NC(=O)[C@@H](NC(=O)[C@H](Cc3ccccc3)NC(=O)[C@@H](NC(=O)CNC(=O)[C@H](CCC(=O)O)NC(=O)[C@H](C)NC(=O)[C@@H](N)Cc3cnc[nH]3)[C@@H](C)O)[C@@H](C)O)C(N)=O)cc2)c1 | 215 nM
CCc1ccccc1-c1ccc(C[C@H](NC(=O)[C@H](CC(=O)O)NC(=O)[C@H](CO)NC(=O)[C@@H](NC(=O)[C@H](Cc2ccccc2)NC(=O)[C@@H](NC(=O)CNC(=O)[C@H](CCC(=O)O)NC(=O)[C@H](C)NC(=O)[C@@H](N)Cc2cnc[nH]2)[C@@H](C)O)[C@@H](C)O)C(=O)N[C@@H](Cc2ccc(-c3ccccc3)cc2)C(N)=O)cc1 | 27 nM
COc1cccc(-c2ccc(C[C@H](NC(=O)[C@H](CC(=O)O)NC(=O)[C@H](CO)NC(=O)[C@@H](NC(=O)[C@H](Cc3ccccc3)NC(=O)[C@@H](NC(=O)CNC(=O)[C@H](CCC(=O)O)NC(=O)[C@H](C)NC(=O)[C@@H](N)Cc3cnc[nH]3)[C@@H](C)O)[C@@H](C)O)C(=O)N[C@@H](Cc3ccc(-c4ccccc4C)cc3)C(N)=O)cc2)c1 | 965 nM
C[C@H](NC(=O)[C@@H](N)Cc1cnc[nH]1)C(=O)N[C@@H](CCC(=O)O)C(=O)NCC(=O)N[C@H](C(=O)N[C@@H](Cc1ccccc1)C(=O)N[C@H](C(=O)N[C@@H](CO)C(=O)N[C@@H](CC(=O)O)C(=O)N[C@@H](Cc1ccc(-c2ccccc2)cc1)C(=O)N[C@@H](Cc1ccc(-c2ccc(F)cc2)cc1)C(N)=O)[C@@H](C)O)[C@@H](C)O | 430 nM
CCc1cc(OC)ccc1-c1ccc(C[C@H](NC(=O)[C@H](CC(=O)O)NC(=O)[C@H](CO)NC(=O)[C@@H](NC(=O)[C@](C)(Cc2ccccc2)NC(=O)[C@@H](NC(=O)CNC(=O)[C@H](CCC(=O)O)NC(=O)C(C)(C)NC(=O)[C@@H](N)Cc2cnc[nH]2)[C@@H](C)O)[C@@H](C)O)C(=O)N[C@@H](Cc2ccc(-c3ccccc3C)cc2)C(N)=O)cc1 (H-H[Aib]EGT[αMeF]TSD[Bip(2'-Et-4'-OMe)][Bip(2'-Me)]-NH2) | 0.28 nM
CCc1ccccc1-c1ccc(C[C@H](NC(=O)[C@H](CC(=O)O)NC(=O)[C@H](CO)NC(=O)[C@@H](NC(=O)[C@H](Cc2ccccc2)NC(=O)[C@@H](NC(=O)CNC(=O)[C@H](CCC(=O)O)NC(=O)[C@H](C)NC(=O)[C@@H](N)Cc2cnc[nH]2)[C@@H](C)O)[C@@H](C)O)C(=O)N[C@@H](Cc2ccc(-c3ccccc3C)cc2)C(N)=O)cc1 | 22 nM
C[C@H](NC(=O)[C@@H](N)Cc1cnc[nH]1)C(=O)N[C@@H](CCC(=O)O)C(=O)NCC(=O)N[C@H](C(=O)N[C@@H](Cc1ccccc1)C(=O)N[C@H](C(=O)N[C@@H](CO)C(=O)N[C@@H](CC(=O)O)C(=O)N[C@@H](Cc1ccc(-c2ccccc2)cc1)C(N)=O)[C@@H](C)O)[C@@H](C)O | > 10000 nM
COc1ccc(-c2ccc(C[C@H](NC(=O)[C@H](Cc3ccc(-c4ccccc4)cc3)NC(=O)[C@H](CC(=O)O)NC(=O)[C@H](CO)NC(=O)[C@@H](NC(=O)[C@H](Cc3ccccc3)NC(=O)[C@@H](NC(=O)CNC(=O)[C@H](CCC(=O)O)NC(=O)[C@H](C)NC(=O)[C@@H](N)Cc3cnc[nH]3)[C@@H](C)O)[C@@H](C)O)C(N)=O)cc2)cc1 | 390 nM
Cc1ccc(-c2ccc(C[C@H](NC(=O)[C@H](Cc3ccc(-c4ccccc4C)cc3)NC(=O)[C@H](CC(=O)O)NC(=O)[C@H](CO)NC(=O)[C@@H](NC(=O)[C@H](Cc3ccccc3)NC(=O)[C@@H](NC(=O)CNC(=O)[C@H](CCC(=O)O)NC(=O)[C@H](C)NC(=O)[C@@H](N)Cc3cnc[nH]3)[C@@H](C)O)[C@@H](C)O)C(N)=O)cc2)cc1 | 95 nM
CCc1cc(OC)ccc1-c1ccc(C[C@H](NC(=O)[C@H](CC(=O)O)NC(=O)[C@H](CO)NC(=O)[C@@H](NC(=O)[C@](C)(Cc2ccccc2)NC(=O)[C@@H](NC(=O)CNC(=O)[C@H](CCC(=O)O)NC(=O)[C@H](C)NC(=O)[C@@H](N)Cc2cnc[nH]2)[C@@H](C)O)[C@@H](C)O)C(=O)N[C@@H](Cc2ccc(-c3ccccc3C)cc2)C(N)=O)cc1 (H-HAEGT[αMeF]TSD[Bip(2'-Et-4'-OMe)][Bip(2'-Me)]-NH2) | 2.4 nM
C[C@H](NC(=O)[C@@H](N)Cc1cnc[nH]1)C(=O)N[C@@H](CCC(=O)O)C(=O)NCC(=O)N[C@H](C(=O)N[C@@H](Cc1ccccc1)C(=O)N[C@H](C(=O)N[C@@H](CO)C(=O)N[C@@H](CC(=O)O)C(=O)N[C@@H](Cc1ccc(-c2ccccc2)cc1)C(=O)N[C@@H](Cc1ccc(-c2ccccc2)cc1)C(N)=O)[C@@H](C)O)[C@@H](C)O | 545 nM
Cc1ccccc1-c1ccc(C[C@H](NC(=O)[C@H](Cc2ccc(-c3ccccc3C)cc2)NC(=O)[C@H](CC(=O)O)NC(=O)[C@H](CO)NC(=O)[C@@H](NC(=O)[C@H](Cc2ccccc2)NC(=O)[C@@H](NC(=O)CNC(=O)[C@H](CCC(=O)O)NC(=O)[C@H](C)NC(=O)[C@@H](N)Cc2cnc[nH]2)[C@@H](C)O)[C@@H](C)O)C(N)=O)cc1 | 148 nM
Cc1cccc(-c2ccc(C[C@H](NC(=O)[C@H](Cc3ccc(-c4ccccc4C)cc3)NC(=O)[C@H](CC(=O)O)NC(=O)[C@H](CO)NC(=O)[C@@H](NC(=O)[C@H](Cc3ccccc3)NC(=O)[C@@H](NC(=O)CNC(=O)[C@H](CCC(=O)O)NC(=O)[C@H](C)NC(=O)[C@@H](N)Cc3cnc[nH]3)[C@@H](C)O)[C@@H](C)O)C(N)=O)cc2)c1 | 87 nM
Cc1ccc(-c2ccc(C[C@H](NC(=O)[C@H](Cc3ccc(-c4ccccc4)cc3)NC(=O)[C@H](CC(=O)O)NC(=O)[C@H](CO)NC(=O)[C@@H](NC(=O)[C@H](Cc3ccccc3)NC(=O)[C@@H](NC(=O)CNC(=O)[C@H](CCC(=O)O)NC(=O)[C@H](C)NC(=O)[C@@H](N)Cc3cnc[nH]3)[C@@H](C)O)[C@@H](C)O)C(N)=O)cc2)cc1 | 270 nM
COc1ccc(-c2ccc(C[C@H](NC(=O)[C@H](CC(=O)O)NC(=O)[C@H](CO)NC(=O)[C@@H](NC(=O)[C@H](Cc3ccccc3)NC(=O)[C@@H](NC(=O)CNC(=O)[C@H](CCC(=O)O)NC(=O)[C@H](C)NC(=O)[C@@H](N)Cc3cnc[nH]3)[C@@H](C)O)[C@@H](C)O)C(=O)N[C@@H](Cc3ccc(-c4ccccc4C)cc3)C(N)=O)cc2)c(C)c1 | 35 nM

target: T1, Glucagon-like peptide 1 receptor; assay: Agonist activity at human GLP1R expressed in CHO cells assessed as stimulation of intracellular [3H]cAMP accumulation at 1 to 100 nM after 30 mins by scintillation proximity assay in presence of GLP1R antagonist truncated exendin-4(9-39); format: functional, cell-based; outline: as §1

SMILES | Activity
C[C@H](NC(=O)[C@@H](N)Cc1cnc[nH]1)C(=O)N[C@@H](CCC(=O)O)C(=O)NCC(=O)N[C@H](C(=O)N[C@@H](Cc1ccccc1)C(=O)N[C@H](C(=O)N[C@@H](CO)C(=O)N[C@@H](CC(=O)O)C(=O)N[C@@H](Cc1ccc(-c2ccccc2)cc1)C(=O)N[C@@H](Cc1ccc(-c2ccccc2)cc1)C(N)=O)[C@@H](C)O)[C@@H](C)O | inactive
